pEC50: −log10 of the molar value.
Assays:
[1] = molecular target: T1, Voltage-gated L-type calcium channel (Homo sapiens, UniProt Q13936+Q13698+Q01668+O60840); experiment: Inhibition of voltage-dependent L-type calcium channel in human U373MG cells assessed as protection against oxygen glucose deprivation/reperfusion-induced injury by measuring recovery of cell viability at 1 uM administered at onset of reperfusion period measured after 16 hrs by alamar blue assay relative to control; assay type: cell-based
In short: (§1)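 U-373 MG astrocytoma cells seeded at 30000 cells/ml and grown 24 or 48 h (37 °C/5% CO2). OGD: 24 h at 37 °C in glucose-free DMEM pre-bubbled with 95% N2/5% CO2, in a sealed nitrogen-flushed chamber. Then 16 h reperfusion in normal medium; compounds added at reperfusion, diluted from DMSO stock (DMSO ≤0.1%). Viability by alamarBlue, 4 h at 37 °C, fluorescence ex 530–560/em 590 nm. Expressed as % recovery from injury, mean ± S.E. of ≥3 experiments in sixuplicate.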

[2] = molecular target: T2, Voltage-gated L-type calcium channel (Rattus norvegicus, UniProt P22002+Q02485+P27732); experiment: Inhibition of voltage-dependent L-type calcium channel in Wistar rat brain slices assessed as protection against oxygen glucose deprivation/reperfusion-induced injury by measuring recovery of LDH release at 20 uM administered at onset of reperfusion period measured after 90 mins by spectrophotometric assay relative to control; design: scale not given: the % may be the effect or the level left; conditions: 1.5 h
Left cardiac atrium [3] = experiment: Negative inotropic activity in guinea pig left atrium assessed as decrease in developed tension at 0.001 to 100 uM relative to control; assay type: ADME, tissue-based; conditions: Cavia porcellus
[4] = molecular target: T2, Voltage-gated L-type calcium channel; experiment: Inhibition of voltage-dependent L-type calcium channel in Wistar rat brain slices assessed as protection against oxygen glucose deprivation/reperfusion-induced injury by measuring recovery of edema formation at 20 uM administered at onset of reperfusion period measured after 90 mins relative to control; design: scale not given: the % may be the effect or the level left; conditions: 1.5 h
[5] = molecular target: T1, Voltage-gated L-type calcium channel; experiment: Inhibition of voltage-dependent L-type calcium channel in human SH-SY5Y cells assessed as protection against glutamate-induced excitotoxicity by measuring recovery of cell viability at 1 uM measured after 24 hrs by alamar blue-based fluorescence method relative to control
Aorta [6] = experiment: Inhibition of calcium-induced contraction in K+-depolarized guinea pig aortic strips at 10^-4 M relative to control; assay type: tissue-based; conditions: Cavia porcellus
[7] = system: Left cardiac atrium (Cavia porcellus); experiment: Negative inotropic activity in guinea pig left atrium assessed as decrease in developed tension
Right cardiac atrium [8] = experiment: Negative chronotropic activity in guinea pig right atrium assessed as decrease in atrial rate at 5 x 10^-6 M relative to control; design: scale not given: the % may be the effect or the level left; conditions: 5 µM
[9] = molecular target: T1, Voltage-gated L-type calcium channel; experiment: Inhibition of voltage-dependent L-type calcium channel in human U373MG cells assessed as protection against oxygen glucose deprivation/reperfusion-induced injury by measuring recovery of cell viability at 20 uM administered at onset of reperfusion period measured after 16 hrs by alamar blue assay relative to control; assay type: cell-based; in short: as §1
Left cardiac atrium [10] = experiment: Negative inotropic activity in guinea pig left atrium assessed as decrease in developed tension at 5 x 10^-7 M relative to control; assay type: ADME, tissue-based, Cavia porcellus; design: scale not given: the % may be the effect or the level left; conditions: 0.5 µM
Right cardiac atrium [11] = experiment: Negative chronotropic activity in guinea pig spontaneously beating right atrium assessed as decrease in atrial rate at 10^-5 M relative to control; assay type: ADME, tissue-based, Cavia porcellus; design: scale not given: the % may be the effect or the level left; conditions: 10 µM
[12] = molecular target: T1, Voltage-gated L-type calcium channel; experiment: Inhibition of voltage-dependent L-type calcium channel in human SH-SY5Y cells assessed as protection against glutamate-induced excitotoxicity by measuring recovery of cell viability at 20 uM measured after 24 hrs by alamar blue-based fluorescence method relative to control
Right cardiac atrium [13] = experiment: Negative chronotropic activity in guinea pig spontaneously beating right atrium assessed as decrease in atrial rate; assay type: tissue-based; conditions: Cavia porcellus
Left cardiac atrium [14] = experiment: Negative inotropic activity in guinea pig left atrium assessed as decrease in developed tension at 10^-6 M relative to control; assay type: ADME, tissue-based, Cavia porcellus; design: scale not given: the % may be the effect or the level left; conditions: 1 µM
Right cardiac atrium [15] = experiment: Negative chronotropic activity in guinea pig spontaneously beating right atrium assessed as decrease in atrial rate at 5 x 10^-5 M relative to control; assay type: tissue-based, Cavia porcellus; design: scale not given: the % may be the effect or the level left; conditions: 50 µM
[16] = Selectivity ratio of EC50 for negative chronotropic activity in guinea pig spontaneously beating right atrium to EC50 for negative inotropic activity in guinea pig left atrium; assay type: ADME, tissue-based, Cavia porcellus
Left cardiac atrium [17] = experiment: Negative inotropic activity in guinea pig left atrium assessed as decrease in developed tension at 5 x 10^-6 M relative to control; assay type: ADME, tissue-based, Cavia porcellus; design: scale not given: the % may be the effect or the level left; conditions: 5 µM
Right cardiac atrium [18] = experiment: Negative chronotropic activity in guinea pig spontaneously beating right atrium assessed as decrease in atrial rate at 5 x 10^-6 M relative to control; assay type: ADME, tissue-based, Cavia porcellus; design: scale not given: the % may be the effect or the level left; conditions: 5 µM
Left cardiac atrium [19] = experiment: Negative inotropic activity in guinea pig left atrium assessed as decrease in developed tension at 10^-4 M relative to control; assay type: ADME, tissue-based, Cavia porcellus; design: scale not given: the % may be the effect or the level left; conditions: 100 µM
Right cardiac atrium [20] = experiment: Negative inotropic activity in guinea pig right atrium assessed as decrease in developed tension at 10^-4 M relative to control; assay type: ADME, tissue-based, Cavia porcellus; design: scale not given: the % may be the effect or the level left; conditions: 100 µM
Right cardiac atrium [21] = experiment: Negative chronotropic activity in guinea pig spontaneously beating right atrium assessed as decrease in atrial rate at 10^-4 M relative to control; assay type: ADME, tissue-based, Cavia porcellus; design: scale not given: the % may be the effect or the level left; conditions: 100 µM
Right cardiac atrium [22] = experiment: Negative chronotropic activity in guinea pig spontaneously beating right atrium assessed as decrease in atrial rate at 10^-6 M relative to control; assay type: ADME, tissue-based, Cavia porcellus; design: scale not given: the % may be the effect or the level left; conditions: 1 µM
Aorta [23] = experiment: Inhibition of calcium-induced contraction in K+-depolarized guinea pig aortic strips at 5 x 10^-5 M relative to control; assay type: tissue-based; conditions: Cavia porcellus
Left cardiac atrium [24] = experiment: Negative inotropic activity in guinea pig left atrium assessed as decrease in developed tension at 5 x 10^-5 M relative to control; assay type: ADME, tissue-based, Cavia porcellus; design: scale not given: the % may be the effect or the level left; conditions: 50 µM
Right cardiac atrium [25] = experiment: Negative inotropic activity in guinea pig right atrium assessed as decrease in developed tension at 10^-7 M relative to control; assay type: ADME, tissue-based, Cavia porcellus; design: scale not given: the % may be the effect or the level left; conditions: 0.1 µM
Right cardiac atrium [26] = experiment: Negative chronotropic activity in guinea pig spontaneously beating right atrium assessed as decrease in atrial rate at 5 x 10^-7 M relative to control; assay type: ADME, tissue-based, Cavia porcellus; design: scale not given: the % may be the effect or the level left; conditions: 0.5 µM
Right cardiac atrium [27] = experiment: Negative inotropic activity in guinea pig right atrium assessed as decrease in developed tension at 10^-5 M relative to control; assay type: ADME, tissue-based, Cavia porcellus; design: scale not given: the % may be the effect or the level left; conditions: 10 µM
Left cardiac atrium [28] = experiment: Negative inotropic activity in guinea pig left atrium assessed as decrease in developed tension at 10^-5 M relative to control; design: scale not given: the % may be the effect or the level left; conditions: Left cardiac atrium, 10 µM
Right cardiac atrium [29] = experiment: Negative chronotropic activity in guinea pig spontaneously beating right atrium assessed as decrease in atrial rate at 10^-7 M relative to control; assay type: ADME, tissue-based, Cavia porcellus; design: scale not given: the % may be the effect or the level left; conditions: 0.1 µM

Row | SMILES | Activity [1] | Activity [2] | pEC50 (Left cardiac atrium [3]) | Activity [4] | Activity [5] | inhibition at 100 µM (Aorta [6]) | pEC50 [7] | Activity [9] | Activity (Right cardiac atrium [11]) | Activity [12] | pEC50 (Right cardiac atrium [13]) | other results
1 | CCOC(=O)C1=C(C)NC(C)=C(C(=O)OCC)C1c1c(-c2ccc([N+](=O)[O-])cc2)nc2sc(F)cn12 | 22.2% | 23.3% | 7.62 | 76.4% | 28.8% | 13% | 7.11 | 28.5% | 20% | 51.1% | – | Activity (Right cardiac atrium [8]): 67%; Activity (Left cardiac atrium [10]): 78%
2 | CCOC(=O)C1=C(C)NC(C)=C(C(=O)OCC)C1c1c(-c2ccc(F)cc2)nc2sc(C)cn12 | 9.1% | – | – | – | 28.9% | 12% | – | 13.2% | – | 43.1% | 7.64 | Activity (Left cardiac atrium [14]): 37%; Activity (Right cardiac atrium [15]): 86%
3 | COC(=O)C1=C(C)NC(C)=C(C(=O)OC)C1c1c(-c2cc(Br)c(OC)cc2OC)nc2sccn12 | < 5% | – | 6.52 | – | < 5% | 34% | – | < 5% | – | < 5% | 5.78 | Ratio EC50 [16]: 25 to 56; Activity (Left cardiac atrium [17]): 63%; Activity (Right cardiac atrium [18]): 74%
4 | CCOC(=O)C1=C(C)NC(C)=C(C(=O)OCC)C1c1c(-c2ccc(Cl)cc2)nc2sc(Cl)cn12 | < 5% | – | 5.46 | – | 25.1% | 45% | – | < 5% | – | 47.1% | 5.76 | Activity (Right cardiac atrium [15]): 94%; Activity (Left cardiac atrium [19]): 73%
5 | CCOC(=O)C1=C(C)NC(C)=C(C(=O)OCC)C1c1c(-c2ccc([N+](=O)[O-])cc2)nc2sc(Cl)cn12 | 10.3% | – | 5.86 | – | < 5% | 12% | 5.66 | 26.1% | – | < 5% | – | Activity (Right cardiac atrium [20]): 79%; Activity (Right cardiac atrium [21]): 25%; Activity (Left cardiac atrium [19]): 74%
6 | CCOC(=O)C1=C(C)NC(C)=C(C(=O)OCC)C1c1c(-c2cc(OC)ccc2OC)nc2sc(Br)cn12 | < 5% | < 5% | 7.59 | < 5% | < 5% | 22% | – | 29.32% | – | 57.6% | 6.92 | Activity (Right cardiac atrium [22]): 94%; Ratio EC50 [16]: < 10; Activity (Left cardiac atrium [17]): 69%
7 | CCOC(=O)C1=C(C)NC(C)=C(C(=O)OCC)C1c1c(-c2ccc(F)c(F)c2)nc2sccn12 | < 5% | 20.5% | 7.68 | 80.5% | 37.4% | 14% | – | < 5% | – | 50.7% | 7.00 | Activity (Right cardiac atrium [22]): 77%; Ratio EC50 [16]: < 10; Activity (Left cardiac atrium [10]): 83%
8 | CCOC(=O)C1=C(C)NC(C)=C(C(=O)OCC)C1c1c(-c2ccc(F)cc2)nc2sc(Br)cn12 | < 5% | – | – | – | < 5% | – | – | < 5% | 25% | < 5% | – | inhibition at 50 µM (Aorta [23]): 7%; Activity (Left cardiac atrium [24]): 37%
9 | CCOC(=O)C1=C(C)NC(C)=C(C(=O)OCC)C1c1c(-c2ccc(Cl)cc2)nc2sccn12 | < 5% | – | 7.01 | – | 6.8% | 43% | 7.72 | < 5% | – | 44.4% | – | Activity (Right cardiac atrium [25]): 79%; Activity (Right cardiac atrium [26]): 38%; Activity (Left cardiac atrium [19]): 61%
10 | CCOC(=O)C1=C(C)NC(C)=C(C(=O)OCC)C1c1c(-c2cc([N+](=O)[O-])c(Cl)cc2Cl)nc2sc(Cl)cn12 | 16.5% | – | 7.09 | – | 40.8% | 17% | 6.66 | 15.4% | – | 40.7% | – | Activity (Right cardiac atrium [27]): 82%; Activity (Left cardiac atrium [24]): 86%; Activity (Right cardiac atrium [15]): 37%
11 | CCOC(=O)C1=C(C)NC(C)=C(C(=O)OCC)C1c1c(-c2ccccc2F)nc2sccn12 | < 5% | – | 5.29 | – | 53.2% | – | – | 36.8% | 86% | 62.2% | 6.01 | inhibition at 50 µM (Aorta [23]): 17%; Activity (Left cardiac atrium [24]): 55%
12 | CCOC(=O)C1=C(C)NC(C)=C(C(=O)OCC)C1c1c(-c2cc([N+](=O)[O-])c(Cl)cc2Cl)nc2sc(CC)cn12 | 21.2% | 18% | 7.48 | < 5% | 14.7% | 15% | 5.83 | 26.7% | 40% | 41.6% | – | Activity (Left cardiac atrium [10]): 67%; Activity (Right cardiac atrium [27]): 58%
13 | COC(=O)C1=C(C)NC(C)=C(C(=O)OC)C1c1ccccc1[N+](=O)[O-] [NIFEDIPINE] | 34.4% | – | – | – | 55% | – | – | 73.7% | – | 101.6% | 7.41 | Activity (Left cardiac atrium [28]): 97%; Activity ([2]; Brain): 72.3%; Activity (Right cardiac atrium [29]): 85%; Activity ([4]; Brain): 95.7%

From ChEMBL document CHEMBL4385592, “4-Imidazo[2,1-b]thiazole-1,4-DHPs and neuroprotection: preliminary study in hits searching” (Eur J Med Chem, 2019)
